≈ marks a conversion by molar mass, not a printed value.
Tests used:
Assay type in all cases: functional
Staphylococcus aureus [1] = test: Antibacterial activity against multidrug-resistant Staphylococcus aureus isolate 2728 by broth microdilution assay
In short: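 Broth microdilution MIC per CLSI guidelines against clinical MRSA isolates, for β-lactams and test compound alone and in combination. Compounds were dissolved in DMSO. Growth was read by eye, in duplicate. FIC index = FIC(compound) + FIC(drug); synergy defined as FIC index ≤0.5.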

Staphylococcus aureus [2] = test: Synergistic antibacterial activity against multidrug-resistant Staphylococcus aureus isolate 231 in presence of amoxicillin by broth microdilution assay
In short: (§1)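 Clinical MRSA isolate panel; compound and β-lactam tested alone and in combination by CLSI broth microdilution, compounds dissolved in DMSO, growth inhibition scored by eye, run in duplicate. FIC index = FIC(compound) + FIC(drug), each the MIC in combination divided by the MIC alone; an index ≤ 0.5 was called synergy.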

Staphylococcus aureus [3] = test: Synergistic antibacterial activity against multidrug-resistant Staphylococcus aureus isolate 2901 in presence of amoxicillin by broth microdilution assay
In short: (§2)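 CLSI broth microdilution on clinical MRSA isolates. MICs were measured for the β-lactam alone, the test agent alone and the two combined. Compounds were dissolved in DMSO, and growth inhibition was scored by eye. FIC index is the sum, over both agents, of MIC in combination divided by MIC alone. An FIC index ≤0.5 was taken as synergy.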

Staphylococcus aureus [4] = test: Synergistic antibacterial activity against multidrug-resistant Staphylococcus aureus isolate 2895 in presence of amoxicillin by broth microdilution assay; in short: as §2
Staphylococcus aureus [5] = test: Synergistic antibacterial activity against multidrug-resistant Staphylococcus aureus isolate 2516 in presence of amoxicillin by broth microdilution assay; in short: as §1
Staphylococcus aureus [6] = test: Synergistic antibacterial activity against multidrug-resistant Staphylococcus aureus isolate 358 in presence of amoxicillin by broth microdilution assay
Staphylococcus aureus [7] = test: Synergistic antibacterial activity against multidrug-resistant Staphylococcus aureus isolate 417 in presence of methicillin by broth microdilution assay
Staphylococcus aureus [8] = test: Synergistic antibacterial activity against multidrug-resistant Staphylococcus aureus isolate 3589 in presence of methicillin by broth microdilution assay
Staphylococcus aureus [9] = test: Synergistic antibacterial activity against multidrug-resistant Staphylococcus aureus isolate 3411 in presence of methicillin by broth microdilution assay
Staphylococcus aureus [10] = test: Synergistic antibacterial activity against multidrug-resistant Staphylococcus aureus isolate 3589 in presence of cloxacillin by broth microdilution assay
Staphylococcus aureus [11] = test: Synergistic antibacterial activity against multidrug-resistant Staphylococcus aureus isolate 3411 in presence of cloxacillin by broth microdilution assay
Staphylococcus aureus [12] = test: Synergistic antibacterial activity against multidrug-resistant Staphylococcus aureus isolate 2516 in presence of cloxacillin by broth microdilution assay; in short: as §2
Staphylococcus aureus [13] = test: Synergistic antibacterial activity against multidrug-resistant Staphylococcus aureus isolate 1717 in presence of cloxacillin by broth microdilution assay; in short: as §1
Staphylococcus aureus [14] = test: Synergistic antibacterial activity against multidrug-resistant Staphylococcus aureus isolate 358 in presence of cloxacillin by broth microdilution assay
Staphylococcus aureus [15] = test: Synergistic antibacterial activity against multidrug-resistant Staphylococcus aureus isolate 85 in presence of cloxacillin by broth microdilution assay
Staphylococcus aureus [16] = test: Synergistic antibacterial activity against multidrug-resistant Staphylococcus aureus isolate 3589 in presence of cefuroxime by broth microdilution assay
Staphylococcus aureus [17] = test: Synergistic antibacterial activity against multidrug-resistant Staphylococcus aureus isolate 757 in presence of cefuroxime by broth microdilution assay
Staphylococcus aureus [18] = test: Synergistic antibacterial activity against multidrug-resistant Staphylococcus aureus isolate 1402 in presence of cefuroxime by broth microdilution assay; in short: as §1
Staphylococcus aureus [19] = test: Synergistic antibacterial activity against multidrug-resistant Staphylococcus aureus isolate 1449 in presence of cefuroxime by broth microdilution assay; in short: as §1
Staphylococcus aureus [20] = test: Synergistic antibacterial activity against multidrug-resistant Staphylococcus aureus isolate 254 in presence of meropenem by broth microdilution assay; in short: as §2
Staphylococcus aureus [21] = test: Synergistic antibacterial activity against multidrug-resistant Staphylococcus aureus isolate 417 in presence of meropenem by broth microdilution assay
Staphylococcus aureus [22] = test: Synergistic antibacterial activity against multidrug-resistant Staphylococcus aureus isolate 3589 in presence of meropenem by broth microdilution assay
Staphylococcus aureus [23] = test: Synergistic antibacterial activity against multidrug-resistant Staphylococcus aureus isolate 1717 in presence of meropenem by broth microdilution assay; in short: as §1
Staphylococcus aureus [24] = test: Synergistic antibacterial activity against multidrug-resistant Staphylococcus aureus isolate 200 in presence of meropenem by broth microdilution assay; in short: as §1
Staphylococcus aureus [25] = test: Synergistic antibacterial activity against multidrug-resistant Staphylococcus aureus isolate 1749 assessed as fractional Inhibitory concentration index in presence of amoxicillin by broth microdilution assay
In short: (§3)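 CLSI broth microdilution run on clinical MRSA isolates with each β-lactam alone, the test agent alone, and the two combined; agents dissolved in DMSO. Growth inhibition was read by eye. FIC index = FIC(compound) + FIC(β-lactam), where each FIC is the MIC in combination divided by the MIC alone. An index ≤0.5 was taken as synergy.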

Staphylococcus aureus [26] = test: Synergistic antibacterial activity against multidrug-resistant Staphylococcus aureus isolate 254 assessed as fractional Inhibitory concentration index in presence of methicillin by broth microdilution assay
Staphylococcus aureus [27] = test: Synergistic antibacterial activity against multidrug-resistant Staphylococcus aureus isolate 1717 assessed as fractional Inhibitory concentration index in presence of methicillin by broth microdilution assay; in short: as §3
Staphylococcus aureus [28] = test: Synergistic antibacterial activity against multidrug-resistant Staphylococcus aureus isolate 2490 assessed as fractional Inhibitory concentration index in presence of cloxacillin by broth microdilution assay; in short: as §3
Staphylococcus aureus [29] = test: Synergistic antibacterial activity against multidrug-resistant Staphylococcus aureus isolate 254 assessed as fractional Inhibitory concentration index in presence of cloxacillin by broth microdilution assay
Staphylococcus aureus [30] = test: Synergistic antibacterial activity against multidrug-resistant Staphylococcus aureus isolate 417 assessed as fractional Inhibitory concentration index in presence of cloxacillin by broth microdilution assay
Staphylococcus aureus [31] = test: Synergistic antibacterial activity against multidrug-resistant Staphylococcus aureus isolate 256 assessed as fractional Inhibitory concentration index in presence of cloxacillin by broth microdilution assay
Staphylococcus aureus [32] = test: Synergistic antibacterial activity against multidrug-resistant Staphylococcus aureus isolate 1717 assessed as fractional Inhibitory concentration index in presence of cloxacillin by broth microdilution assay; in short: as §3
Staphylococcus aureus [33] = test: Synergistic antibacterial activity against multidrug-resistant Staphylococcus aureus isolate 200 assessed as fractional Inhibitory concentration index in presence of cloxacillin by broth microdilution assay; in short: as §3
Staphylococcus aureus [34] = test: Synergistic antibacterial activity against multidrug-resistant Staphylococcus aureus isolate 2490 assessed as fractional Inhibitory concentration index in presence of cefuroxime by broth microdilution assay; in short: as §3
Staphylococcus aureus [35] = test: Synergistic antibacterial activity against multidrug-resistant Staphylococcus aureus isolate 2224 assessed as fractional Inhibitory concentration index in presence of cefuroxime by broth microdilution assay; in short: as §3
Staphylococcus aureus [36] = test: Synergistic antibacterial activity against multidrug-resistant Staphylococcus aureus isolate 85 assessed as fractional Inhibitory concentration index in presence of cefuroxime by broth microdilution assay
Staphylococcus aureus [37] = test: Synergistic antibacterial activity against multidrug-resistant Staphylococcus aureus isolate 1717 assessed as fractional Inhibitory concentration index in presence of meropenem by broth microdilution assay; in short: as §3
Staphylococcus aureus [38] = test: Synergistic antibacterial activity against multidrug-resistant Staphylococcus aureus isolate 200 assessed as fractional Inhibitory concentration index in presence of meropenem by broth microdilution assay; in short: as §3

Question: Which results are given for `CCCCCCCCCNc1ccc(F)c(C(N)=O)c1F`?
Answer: MIC (Staphylococcus aureus [1]): 128 µg/mL (≈ 429 µM); MIC (Staphylococcus aureus [2]): 4 µg/mL; MIC (Staphylococcus aureus [3]): 16 µg/mL; MIC (Staphylococcus aureus [4]): 16 µg/mL; MIC (Staphylococcus aureus [5]): 8 µg/mL; MIC (Staphylococcus aureus [6]): 4 µg/mL; MIC (Staphylococcus aureus [7]): 2 µg/mL; MIC (Staphylococcus aureus [8]): 4 µg/mL; MIC (Staphylococcus aureus [9]): 2 µg/mL; MIC (Staphylococcus aureus [10]): 2 µg/mL; MIC (Staphylococcus aureus [11]): 1 µg/mL; MIC (Staphylococcus aureus [12]): 2 µg/mL; MIC (Staphylococcus aureus [13]): 1 µg/mL; MIC (Staphylococcus aureus [14]): 1 µg/mL; MIC (Staphylococcus aureus [15]): 0.5 µg/mL; MIC (Staphylococcus aureus [16]): 2 µg/mL; MIC (Staphylococcus aureus [17]): 2 µg/mL; MIC (Staphylococcus aureus [18]): 2 µg/mL; MIC (Staphylococcus aureus [19]): 2 µg/mL; MIC (Staphylococcus aureus [20]): 8 µg/mL; MIC (Staphylococcus aureus [21]): 4 µg/mL; MIC (Staphylococcus aureus [22]): 4 µg/mL; MIC (Staphylococcus aureus [23]): 2 µg/mL; MIC (Staphylococcus aureus [24]): 8 µg/mL; fractional inhibitory concentration index (FICI) (Staphylococcus aureus [25]): 1; fractional inhibitory concentration index (FICI) (Staphylococcus aureus [26]): 0.3; fractional inhibitory concentration index (FICI) (Staphylococcus aureus [27]): 1.1; fractional inhibitory concentration index (FICI) (Staphylococcus aureus [28]): 0.6; fractional inhibitory concentration index (FICI) (Staphylococcus aureus [29]): 0.2; fractional inhibitory concentration index (FICI) (Staphylococcus aureus [30]): 0.1; fractional inhibitory concentration index (FICI) (Staphylococcus aureus [31]): 0.1; fractional inhibitory concentration index (FICI) (Staphylococcus aureus [32]): 2.5; fractional inhibitory concentration index (FICI) (Staphylococcus aureus [33]): 1; fractional inhibitory concentration index (FICI) (Staphylococcus aureus [34]): 0.2; fractional inhibitory concentration index (FICI) (Staphylococcus aureus [35]): 0.3; fractional inhibitory concentration index (FICI) (Staphylococcus aureus [36]): 0.3; fractional inhibitory concentration index (FICI) (Staphylococcus aureus [37]): 3; fractional inhibitory concentration index (FICI) (Staphylococcus aureus [38]): 8

— ChEMBL document CHEMBL4330069, “Boosting the efficacy of anti-MRSA β-lactam antibiotics via an easily accessible, non-cytotoxic and orally bioavailable FtsZ inhibitor” (Eur J Med Chem, 2019)
